Experimental data taken from article PMC8277681 (Molecular imaging and biology, 2021).

Biological target: mGluR2 (Rattus norvegicus, UniProt P31421)
Experiment: PET imaging of brain uptake and blocking in rats
Assay type: in vivo, Sprague Dawley rats
Conditions: blocker 4 mg/kg i.v. 10 min before [18F]8, 1–10 min time window
Procedure, shortened: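 Male Sprague Dawley rats (275–400 g) under isoflurane/nitrous oxide (1.0–1.5% isoflurane), tail vein catheterized. Dynamic 60-min PET started at i.v. injection of the 18F radioligand (20–41 MBq). Unlabeled blocker in saline with 10% ethanol and 10% Tween 20 was given 4 mg/kg i.v. 10 min before the radioligand. Percent change in regional brain uptake versus baseline scans was taken at 1–10 min.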

Chain of mGluR2 (P31421 19-872): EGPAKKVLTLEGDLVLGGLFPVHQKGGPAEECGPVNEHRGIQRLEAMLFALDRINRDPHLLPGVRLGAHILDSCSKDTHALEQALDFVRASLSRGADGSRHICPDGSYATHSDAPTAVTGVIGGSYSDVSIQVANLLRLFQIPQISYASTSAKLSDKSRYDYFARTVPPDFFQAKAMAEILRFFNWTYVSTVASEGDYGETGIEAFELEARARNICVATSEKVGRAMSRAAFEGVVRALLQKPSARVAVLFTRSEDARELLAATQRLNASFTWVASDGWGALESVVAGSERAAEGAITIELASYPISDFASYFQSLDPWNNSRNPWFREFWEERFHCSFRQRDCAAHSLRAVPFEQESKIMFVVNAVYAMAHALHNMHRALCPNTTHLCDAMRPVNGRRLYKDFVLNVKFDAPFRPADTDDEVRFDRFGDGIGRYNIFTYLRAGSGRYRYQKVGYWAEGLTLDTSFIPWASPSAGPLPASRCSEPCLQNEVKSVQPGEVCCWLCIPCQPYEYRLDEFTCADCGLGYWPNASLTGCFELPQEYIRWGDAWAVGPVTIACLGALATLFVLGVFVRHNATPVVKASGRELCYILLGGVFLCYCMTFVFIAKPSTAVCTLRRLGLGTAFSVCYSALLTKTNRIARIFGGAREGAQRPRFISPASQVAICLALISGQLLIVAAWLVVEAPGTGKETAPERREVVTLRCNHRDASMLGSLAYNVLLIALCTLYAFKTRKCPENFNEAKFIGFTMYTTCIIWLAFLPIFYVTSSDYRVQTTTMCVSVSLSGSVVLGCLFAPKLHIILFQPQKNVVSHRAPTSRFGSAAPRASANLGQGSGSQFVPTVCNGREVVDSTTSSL

Structure (SMILES): Fc1ccc(N2CCN(Cc3ccn4c(CC5CC5)nnc4c3C(F)(F)F)CC2)c(F)c1 [compound 8, 8-trifluoromethyl-3-cyclopropylmethyl-7-[(4-(2,4-difluorophenyl)-1-piperazinyl)methyl]-1,2,4-triazolo[4,3-a]pyridine]
- decrease of [18F]8 uptake in cerebellum (blocking effect): 18.8%
